Most compounds without a hit are left out; they make up all but 3.1% or so of the library.
PHOSPHO1 block = PHOSPHO1 (human) inhibition; Q8TCT1; recombinant PHOSPHO1, absorbance phosphatase assay; inhibition, % at 13.3 µM; 1.1% of 290,000 active; in the data active means inhibition above about 60%
Target sequence (Q8TCT1 whole entry, looked up): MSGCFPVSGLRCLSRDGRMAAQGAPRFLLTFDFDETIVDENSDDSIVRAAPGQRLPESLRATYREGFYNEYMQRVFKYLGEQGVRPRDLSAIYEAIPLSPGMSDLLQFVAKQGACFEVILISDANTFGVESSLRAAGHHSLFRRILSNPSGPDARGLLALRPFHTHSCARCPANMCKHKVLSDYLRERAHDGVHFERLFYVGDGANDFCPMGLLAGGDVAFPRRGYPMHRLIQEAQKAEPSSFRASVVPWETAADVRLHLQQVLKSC
VIM-2 inh = inhibitors of Pseudomonas aeruginosa VIM-2 metallo-beta-lactamase. purified VIM-2, nitrocefin hydrolysis, epi-absorbance fluorescence. inhibition, % at 5.6 µM. 0.89% of 290,000 active. AID 1527;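 active means inhibition above the mean of all tested compounds plus 3 SD, cutoff set per screening run, cut at about 7.5% in these data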;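 further: red hydrolysis product quenches plate fluorescence so inhibitors raise well fluorescence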
IMP-1 inhibitor = blocks Pseudomonas aeruginosa IMP-1 metallo-beta-lactamase; purified IMP-1, nitrocefin hydrolysis, epi-absorbance fluorescence; inhibition, % at 5.6 µM; 0.45% of 290,000 active; AID 1556;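 active means inhibition above the mean plus 3 SD of all compounds in the same screening run, cut at about 4.5% in these data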
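Material – recombinant IMP-1 enzyme, purified · Amount – IMP-1 0.2 nM before substrate addition · Medium – HEPES buffer pH 7.1 with ZnSO4 and Brij 35 · Timing – 25 °C, 15 min preincubation, 25 min reaction · Measured by – plate fluorescence quenching by hydrolysis product, ex 480/em 530 nm · Read-out – percent enzyme inhibition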
UBC9 SUMO inh = SUMOylation inhibition. 0.36% of 290,000 active. inhibition, % at 35 µM. AID 2006. HTRF SUMOylation assay, SAE1/SAE2 + UBC9, in vitro; in the data active means inhibition above about 50%, passing the limit was not always enough
Target sequence (P63279 whole entry, looked up): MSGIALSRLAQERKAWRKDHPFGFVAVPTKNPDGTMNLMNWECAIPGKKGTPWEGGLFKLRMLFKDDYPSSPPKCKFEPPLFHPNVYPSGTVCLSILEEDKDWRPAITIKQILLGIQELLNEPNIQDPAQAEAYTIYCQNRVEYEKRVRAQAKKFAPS
core dimer inh = blocks dimerization of HCV core protein | TR-FRET GST/Flag-core106 dimerization, 1536-well | inhibition, % at 5 µM | 0.33% of 300,000 active | AID 1899;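 active means inhibition above the mean of all tested compounds plus 3 SD, set per screening campaign, cut at about 45% in these data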
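Assay system: Tagged HCV core106 pair (GST and Flag) | Buffer or medium: KF-containing HEPES buffer, pH 7.45, DTT, CHAPS, BSA | Also added: Eu donor and XL665 acceptor anti-tag antibodies | Dosing: One concentration, 5 µM, in 0.5% DMSO | Timing: 4 h at 22.5 °C | Technique: TR-FRET 671 and 617 nm emission | Repeats: Singlicate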
HCV NS3 hel inh = inhibitors of Hepatitis C virus NS3 helicase; inhibition, % at 10.9 µM; NS3 helicase DNA unwinding, Cy5 molecular beacon fluorescence; 0.56% of 290,000 active; AID 1800;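 active means inhibition above the mean of all tested compounds plus 3 SD, set per campaign, cut at about 35% in these data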
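System: NS3 helicase fragment of HCV / Schedule: 1 h at 25 °C / Control set: DMSO alone as 0% and 110 µM thioflavine S as 100% / Reagent: Cy5/quencher beacon DNA duplex and ATP to start / Technique: Cy5 fluorescence / Replication: singlicate / Evaluation: % inhibition of end-to-start signal ratio versus controls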
Large screens that a line does not name were inactive.

Nn1c(SCC(=O)Nc2ccccc2F)nnc1-c1cccnc1	PHOSPHO1 block 68.8
CC1(C)Cc2c(cnn2-c2ccc(F)cc2)C(NC(=O)c2cnccn2)C1 (stereo unspecified)	none
COc1ccccc1N=C(C)C1=C(O)CSC1=O	IMP-1 inhibitor 5.6
CCOC(=O)C(NC(=O)CC)(Nc1nc2c(s1)CCCC2)C(F)(F)F (stereo unspecified)	none
COc1ccc(S(=O)(=O)N2CCC(C(=O)N[C@H](C(=O)N3CCCCCC3)C(C)C)CC2)cc1	none (no result: UBC9 SUMO inh)
Cc1ccc(-n2c(O)c(C=Nc3ccccc3-c3n[nH]c(=S)[nH]c3=O)c3ccccc3c2=O)cc1C	UBC9 SUMO inh 53.0 (no result: core dimer inh)
CNC(=O)C(=O)NCC1OCCN1S(=O)(=O)c1ccc(C)cc1 (stereo unspecified)	none
CCc1ccc2nc(N=C(N)N)nc(C)c2c1	none
CC(Oc1ccc2c3c(c(=O)oc2c1)CCC3)C(=O)NCCN1CCOCC1 (stereo unspecified)	VIM-2 inh 11.7
CC[n+]1c(/C=C/Nc2ccccc2)sc2ccccc21	PHOSPHO1 block 98
COc1ccc(-c2cc(C(=O)Nc3cc(Cl)ccc3O)no2)cc1	IMP-1 inhibitor 25
O=C(O)C1=C[C@H](c2csc3ccccc23)C[C@H](OCCCCO)O1	VIM-2 inh 9.5
CCCn1c(C)nc2c(c1=O)c1nc3ccccc3nc1n2CCc1ccccc1	none (no result: PHOSPHO1 block, UBC9 SUMO inh, core dimer inh)
Cc1ccc(S(=O)(=O)N2Cc3ccccc3CC2C(=O)Nc2ccc3c(c2)OCO3)cc1 (stereo unspecified)	core dimer inh 54
COC(=O)CCC(=O)OC1(C)C(=O)C=C2C=C(C3CC3)N(c3cccc(C#N)c3)C=C2C1=O (stereo unspecified)	none (no result: VIM-2 inh, IMP-1 inhibitor, HCV NS3 hel inh)
COc1ccc(-c2n[nH]c(=S)n2-c2cc(OC)ccc2OC)cc1	none
COc1ccc(N2CCN(C(=O)CSc3nnc4c5cc(C)ccc5n(C)c4n3)CC2)cc1	none
C=CCNC(=O)c1sccc1Oc1ccc(F)cc1[N+](=O)[O-]	none
CC(=O)Nc1ccc(C(=O)CN2C(=O)CSC2=O)cc1	none
Cc1cc(SCC(=O)c2cccc([N+](=O)[O-])c2)nc(=O)[nH]1	core dimer inh 70.5
Cc1ccc(C23CC4CC(CC(NC(=O)NCCN(C)C)(C4)C2)C3)cc1	none
COc1ccc(C2CC(c3ccc(Cl)cc3Cl)Nc3nc(N)nn32)cc1 (stereo unspecified)	PHOSPHO1 block 70
Cc1nnc(SCC(=O)Nc2nccs2)n1C(C)C	none
Cc1cccc(-n2cnc(C(=O)O)c2)n1	VIM-2 inh 9.7
CC(C)NC(=O)CSc1nc2ccccc2n1-c1ccccc1	none
O=C1CCN(S(=O)(=O)c2ccccc2)N1	VIM-2 inh 9.7
COc1ccc(-c2csc(NC(=O)c3ccc(S(C)(=O)=O)cc3)n2)cc1	IMP-1 inhibitor 5.6
CCc1nnc(NC(=O)CSc2nnc(CNc3ccc(Cl)cc3)o2)s1	PHOSPHO1 block 61.5
Cc1ccc(NC(=S)NNC(=O)c2cccc([N+](=O)[O-])c2)cc1Cl	PHOSPHO1 block 74.5
Cc1ncc([N+](=O)[O-])n1S(=O)(=O)c1cc(Cl)ccc1Cl	none
CCN1CCN(C(=S)c2ccc(Cl)cc2)CC1	PHOSPHO1 block 94
O=C(NCCN1CCc2ccccc2C1)Nc1ccc([N+](=O)[O-])cc1	UBC9 SUMO inh 57.6
CCN(CC)S(=O)(=O)c1ccc(C(=O)N(c2ccc(C)cc2)C2C=CS(=O)(=O)C2)cc1 (stereo unspecified)	none
O=C(NN1C(=O)/C(=C/C=C/c2ccco2)SC1=S)c1ccccc1O	PHOSPHO1 block 86, UBC9 SUMO inh 79, core dimer inh 70
Cc1ccc(NC(=S)NNC(=O)c2cn(C)nc2C)cc1	PHOSPHO1 block 89
COc1cccc2cc(/C(C)=N/Nc3nc(-c4cc(C)ccc4C)cs3)c(=O)oc12	core dimer inh 76
CCC(C)NC(=O)c1cc(Cl)c(NC(=O)C2=C(C)OCCS2)cc1OC (stereo unspecified)	none
CSc1ccc(CN2CCC(C(=O)NCc3ccc(C)cc3)CC2)cc1	none
O=C1CSC(c2ccc([N+](=O)[O-])cc2)N1c1ccc(O)cc1 (stereo unspecified)	none
COc1ccc(COc2cc(-c3cccc(OC)c3)nc3ccc(NC(=O)c4ccc(OC)cc4)cc23)cc1	PHOSPHO1 block 67.2
O=S(=O)(c1ccc(C2CCCCC2)cc1)N1CCOCC1	none
O=C(CSc1ncn[nH]1)c1ccccc1	PHOSPHO1 block 94.8
COc1cccc(/C=C/C(=O)OCC(=O)Nc2nnc(-c3ccccc3)o2)c1	none (no result: PHOSPHO1 block, VIM-2 inh, IMP-1 inhibitor, UBC9 SUMO inh, HCV NS3 hel inh)
N#CCSc1nc2ccc(N3CCCCC3)cc2c(=O)n1Cc1ccccc1	PHOSPHO1 block 66.7
Cc1ccc(-c2nn3c(C)nnc3c3ccccc23)cc1S(=O)(=O)NCc1ccccc1	none
CCS(=O)(=O)CCSc1nc2ccccc2s1	none
O=C(NCCCn1ccnc1)C(=O)NCC1OCCN1S(=O)(=O)c1ccc(Br)cc1 (stereo unspecified)	IMP-1 inhibitor 7.0
O=C(O)CC(Cn1[nH]nnc1=S)c1ccccc1 (stereo unspecified)	PHOSPHO1 block 93.5
CCCCCC(O)CCC(=O)NNC1=CC(=O)CC(C)(C)C1 (stereo unspecified)	none
CC(C)Oc1ccc(C(=O)Nc2ccc(N(C)C)cc2)cc1	PHOSPHO1 block 76
COc1ccccc1C(=O)NCC1(c2ccccc2)CCCC1	none
O=C(NCCCN1CCCC1=O)c1ccc(NS(=O)(=O)c2ccccc2)cc1	none (no result: PHOSPHO1 block, VIM-2 inh, IMP-1 inhibitor, UBC9 SUMO inh, HCV NS3 hel inh)
O=S(=O)(c1ccc(F)cc1)N1CCC(N2CCCCCC2)CC1	none
CCCc1cc(=O)oc2c(C)c(OCC(=O)NCCCN3CCOCC3)ccc12	none
CC(=O)C(Cc1ccccc1)NC(=O)COC(=O)CCN1C(=O)C2CC=CCC2C1=O (stereo unspecified)	none (no result: PHOSPHO1 block, VIM-2 inh, IMP-1 inhibitor, UBC9 SUMO inh, HCV NS3 hel inh)
Cc1ccc(NC(=S)NNC(=O)c2c([N+](=O)[O-])c(C)nn2C)cc1	PHOSPHO1 block 76
Cc1cc(C)cc(N(CC(=O)NCc2ccccc2Cl)S(=O)(=O)c2c(C)[nH]c(=O)[nH]c2=O)c1	none
Cc1ccc(S(=O)(=O)N2CCCCC2C(=O)N2CCN(C)CC2)cc1 (stereo unspecified)	PHOSPHO1 block 61.5
O=C(NC(=S)Nc1ccc(Cc2ccncc2)cc1)c1ccccc1Cl	none
O=C(CN(C(=O)c1csnn1)c1cccc(C(F)(F)F)c1)NCCc1ccccc1	none
CCOc1ccc(C(=O)Nc2nnc(SCC(=O)NCC3CCCO3)s2)cc1OCC (stereo unspecified)	none
NC(=O)c1ccc(NC(=O)CCC(=O)c2cccs2)cc1	IMP-1 inhibitor 5.0
Cc1ccc(/C=C2\SC(N3CCN(C(c4ccccc4)c4ccccc4)CC3)=NC2=O)o1	core dimer inh 60.3
Cc1nn(CCOc2ccccc2)c(=O)n1-c1ccccc1	PHOSPHO1 block 62
Cc1ccc(OCC(=O)Nc2ccc(N(C)C)cc2)cc1	PHOSPHO1 block 81
O=C(N/N=C/c1ccco1)c1cccc(N2Cc3ccccc3C2)c1	core dimer inh 63.2
CC1CCc2c(nc3sc4c(c3c2N)CCCC4)C1 (stereo unspecified)	VIM-2 inh 8.1
Nn1c(SC/C=C/c2ccccc2)nnc1-c1cccnc1	none
Cc1c(C)n(CCc2ccccc2)c2ncnc(NN)c12	VIM-2 inh 7.8

Screening results (PubChem BioAssay)
